*1 amine or outer side, *2 acyl side, *3 side chain or, on linkers, in order; H or OH if unused. Where a SMILES comes first, the peptide text is derived from it. Bridges are numbered along the chain shown (N, C = ends). [ ]: non-standard residue; d: D form. The star is where a group is joined. 5FAM = O=C1OC2(c3ccc(O)cc3Oc3cc(O)ccc32)c2ccc(C(=O)*)cc21; Ala(indol-2-yl) = N[C@@H](Cc1cc2ccccc2[nH]1)C(=O)O; Phe(3-CF3) = N[C@@H](Cc1cccc(C(F)(F)F)c1)C(=O)O; Phe(3-Ph) = N[C@@H](Cc1cccc(-c2ccccc2)c1)C(=O)O; hhhhLys = O=C([C@H](CCCCCCCCN[*:3])N[*:1])[*:2]; X2 = CC(C)Cc1cccc(C[C@H](N[*:1])C(=O)[*:2])c1; Phe(3,5-F2) = N[C@@H](Cc1cc(F)cc(F)c1)C(=O)O; X1 = CCc1cccc(C[C@H](N[*:1])C(=O)[*:2])c1; Phe(3-Cl) = N[C@@H](Cc1cccc(Cl)c1)C(=O)O; Phe(4-Cl) = N[C@@H](Cc1ccc(Cl)cc1)C(=O)O; NH(CH2)9CO = O=C(CCCCCCCCCN[*:1])[*:2]; Phe(2-Cl) = N[C@@H](Cc1ccccc1Cl)C(=O)O; Phe(3-F) = N[C@@H](Cc1cccc(F)c1)C(=O)O; Phe(3-Me) = Cc1cccc(C[C@H](N)C(=O)O)c1; Phe(4-F) = N[C@@H](Cc1ccc(F)cc1)C(=O)O; Phe(2-F) = N[C@@H](Cc1ccccc1F)C(=O)O; Cha = N[C@@H](CC1CCCCC1)C(=O)O; Ahp(2) = CCCCC[C@H](N)C(=O)O; hLys = NCCCCC[C@H](N)C(=O)O; AEEEA = NCCOCCOCCOCC(=O)O; Ac5c = NC1(C(=O)O)CCCC1; Abu = CC[C@H](N)C(=O)O; Ac4c = NC1(C(=O)O)CCC1; Ac3c = NC1(C(=O)O)CC1; Aib = CC(C)(N)C(=O)O
The compounds below were run against T1, Menin (Homo sapiens, UniProt O00255) (assay: Binding affinity to menin (unknown origin) after 60 mins by fluorescence polarization assay).
T1 sequence (O00255 whole entry): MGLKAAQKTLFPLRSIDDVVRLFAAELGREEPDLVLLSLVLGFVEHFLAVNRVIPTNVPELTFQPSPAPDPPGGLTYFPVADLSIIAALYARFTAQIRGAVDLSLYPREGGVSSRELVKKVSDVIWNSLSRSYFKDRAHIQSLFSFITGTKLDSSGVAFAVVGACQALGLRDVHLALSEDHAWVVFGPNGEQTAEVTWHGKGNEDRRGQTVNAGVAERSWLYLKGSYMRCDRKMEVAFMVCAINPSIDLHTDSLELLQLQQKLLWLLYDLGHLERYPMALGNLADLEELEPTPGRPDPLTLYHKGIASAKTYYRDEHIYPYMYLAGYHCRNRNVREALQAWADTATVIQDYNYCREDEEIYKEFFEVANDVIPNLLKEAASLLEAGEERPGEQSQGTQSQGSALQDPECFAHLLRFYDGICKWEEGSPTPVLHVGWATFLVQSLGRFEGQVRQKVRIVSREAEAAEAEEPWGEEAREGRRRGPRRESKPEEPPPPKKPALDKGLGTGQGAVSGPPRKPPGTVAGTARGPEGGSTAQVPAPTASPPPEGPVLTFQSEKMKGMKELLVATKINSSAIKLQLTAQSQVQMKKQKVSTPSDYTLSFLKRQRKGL
Method in brief: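 Competitive FP with fluorescein-labeled peptide tracers. Compound in DMSO (2% final) was added to a preincubated menin/tracer complex in 100 mM potassium phosphate pH 7.5 with 100 μg/mL bovine γ-globulin and 0.02% sodium azide. Menin/tracer/detergent were 30 nM/3 nM/0.005% Triton X-100 or 3 nM/2 nM/0.02% Tween-20. Ki was derived from the fitted IC50, probe Kd and assay concentrations.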

Compound | IC50 | Ki | Kd
CC(=O)N[C@@H](CCCNC(=N)N)C(=O)N[C@@H](Cc1c[nH]c2ccccc12)C(=O)N[C@H]1CCCCNC(=O)[C@@H]2CCCN2C(=O)[C@H](CCCNC(=N)N)NC(=O)[C@H](C)NC(=O)[C@@H]2CCCN2C(=O)[C@H](Cc2ccccc2)NC1=O (Ac-RWKFPARP; lactam 3-C) | 11000 nM | 3320 nM | –
CCCCC[C@H](NC(=O)[C@H](Cc1c[nH]c2ccccc12)NC(=O)[C@H](CCCNC(=N)N)NC(C)=O)C(=O)N[C@@H](Cc1ccccc1)C(=O)N1CCC[C@H]1C(=O)N[C@@H](C)C(=O)N[C@@H](CCCNC(=N)N)C(=O)N1CCC[C@H]1C(=O)NCC (Ac-RW[Ahp(2)]FPARP-NHEt) | 7390 nM | 2170 nM | –
CC(=O)N[C@H]1CCCCCCCCNC(=O)[C@@H]2CCCN2C(=O)[C@H](CCCNC(=N)N)NC(=O)[C@H](C)NC(=O)[C@@H]2CCCN2C(=O)[C@H](Cc2ccccc2)NC1=O (Ac-[hhhhLys]FPARP; lactam 1-C) | 2160 nM | 586 nM | –
CC[C@@H]1NC(=O)[C@@H]2CCCN2C(=O)[C@H](Cc2ccccc2)NC(=O)[C@@H](N)CCCCCCCCNC(=O)[C@@H]2CCCN2C(=O)[C@H](CCCNC(=N)N)NC1=O (H-[hhhhLys]FP[Abu]RP; lactam 1-C) | 10700 nM | 3180 nM | –
N=C(N)NCCC[C@@H]1NC(=O)C2(CCCC2)NC(=O)[C@@H]2CCCN2C(=O)[C@H](Cc2ccccc2)NC(=O)[C@@H](N)CCCCCCCCNC(=O)[C@@H]2CCCN2C1=O (H-[hhhhLys]FP[Ac5c]RP; lactam 1-C) | 6320 nM | 1660 nM | –
N=C(N)NCCC[C@@H]1NC(=O)C2(CCC2)NC(=O)[C@@H]2CCCN2C(=O)[C@H](CC2CCCCC2)NC(=O)[C@@H](N)CCCCCCCCNC(=O)[C@@H]2CCCN2C1=O (H-[hhhhLys][Cha]P[Ac4c]RP; lactam 1-C) | 3330 nM | 862 nM | –
N=C(N)NCCC[C@@H]1NC(=O)C2(CCC2)NC(=O)[C@@H]2CCCN2C(=O)[C@H](Cc2cccc(C(F)(F)F)c2)NC(=O)[C@@H](N)CCCCCCCCNC(=O)[C@@H]2CCCN2C1=O (H-[hhhhLys][Phe(3-CF3)]P[Ac4c]RP; lactam 1-C) | 2520 nM | 725 nM | –
Cc1cccc(C[C@@H]2NC(=O)[C@@H](N)CCCCCCCCNC(=O)[C@@H]3CCCN3C(=O)[C@H](CCCNC(=N)N)NC(=O)C3(CCC3)NC(=O)[C@@H]3CCCN3C2=O)c1 (H-[hhhhLys][Phe(3-Me)]P[Ac4c]RP; lactam 1-C) | 1150 nM | 332 nM | –
N=C(N)NCCC[C@@H]1NC(=O)C2(CCC2)NC(=O)[C@@H]2CCCN2C(=O)[C@H](Cc2cccc(-c3ccccc3)c2)NC(=O)[C@@H](N)CCCCCCCCNC(=O)[C@@H]2CCCN2C1=O (H-[hhhhLys][Phe(3-Ph)]P[Ac4c]RP; lactam 1-C) | 39400 nM | 14000 nM | –
N=C(N)NCCC[C@@H]1NC(=O)C2(CCC2)NC(=O)[C@@H]2CCCN2C(=O)[C@H](Cc2ccc(Cl)cc2)NC(=O)[C@@H](N)CCCCCCCCNC(=O)[C@@H]2CCCN2C1=O (H-[hhhhLys][Phe(4-Cl)]P[Ac4c]RP; lactam 1-C) | 2010 nM | 549 nM | –
CCc1cccc(C[C@@H]2NC(=O)[C@@H](N)CCCCCCCCNC(=O)[C@@H]3CCCN3C(=O)[C@H](CCCNC(=N)N)NC(=O)C3(CCC3)NC(=O)[C@@H]3CCCN3C2=O)c1 (H-[hhhhLys][X1]P[Ac4c]RP; lactam 1-C) | 4610 nM | 1330 nM | –
CC(C)Cc1cccc(C[C@@H]2NC(=O)[C@@H](N)CCCCCCCCNC(=O)[C@@H]3CCCN3C(=O)[C@H](CCCNC(=N)N)NC(=O)C3(CCC3)NC(=O)[C@@H]3CCCN3C2=O)c1 (H-[hhhhLys][X2]P[Ac4c]RP; lactam 1-C) | 36000 nM | 11600 nM | –
C[C@@H]1NC(=O)[C@@H]2CCCN2C(=O)[C@H](Cc2ccccc2)NC(=O)CCCCCCCCCNC(=O)[C@@H]2CCCN2C(=O)[C@H](CCCNC(=N)N)NC1=O (cyclo(ARP[NH(CH2)9CO]FP)) | 6450 nM | 1840 nM | –
N=C(N)NCCC[C@H](NC(=O)COCCOCCOCCNC(=O)c1ccc2c(c1)C(=O)OC21c2ccc(O)cc2Oc2cc(O)ccc21)C(=O)N[C@@H](Cc1cc2ccccc2[nH]1)C(=O)N[C@H]1CCCCCCCCNC(=O)[C@@H]2CCCN2C(=O)[C@H](CCCNC(=N)N)NC(=O)C2(CCC2)NC(=O)[C@@H]2CCCN2C(=O)[C@H](Cc2cc(F)cc(F)c2)NC1=O ({5FAM-AEEEA}-R[Ala(indol-2-yl)][hhhhLys][Phe(3,5-F2)]P[Ac4c]RP; lactam 3-C) | – | – | 1.4 nM
Ac-RFPARP-NH2 | 9570 nM | 2850 nM | –
Ac-RWRFPAR-NH2 | 85300 nM | 25500 nM | –
Ac-WRFPARP-NH2 | 1060 nM | 311 nM | –

Further compounds by falling IC50, results first:

IC50 | Ki | Kd | Compound
665 nM | 197 nM | – | C[C@@H]1NC(=O)[C@@H]2CCCN2C(=O)[C@H](Cc2ccccc2)NC(=O)[C@@H](N)CCCCCCCCNC(=O)[C@@H]2CCCN2C(=O)[C@H](CCCNC(=N)N)NC1=O (H-[hhhhLys]FPARP; lactam 1-C)
514 nM | 136 nM | – | CC(=O)N[C@@H](CCCNC(=N)N)C(=O)N[C@@H](Cc1c[nH]c2ccccc12)C(=O)N[C@H]1CCCCCNC(=O)[C@@H]2CCCN2C(=O)[C@H](CCCNC(=N)N)NC(=O)[C@H](C)NC(=O)[C@@H]2CCCN2C(=O)[C@H](Cc2ccccc2)NC1=O (Ac-RW[hLys]FPARP; lactam 3-C)
422 nM | 123 nM | – | N=C(N)NCCC[C@@H]1NC(=O)C2(CCC2)NC(=O)[C@@H]2CCCN2C(=O)[C@H](Cc2ccc(F)cc2)NC(=O)[C@@H](N)CCCCCCCCNC(=O)[C@@H]2CCCN2C1=O (H-[hhhhLys][Phe(4-F)]P[Ac4c]RP; lactam 1-C)
232 nM | 71.1 nM | – | Ac-RWRFPARP-NH2
226 nM | 67 nM | – | CC1(C)NC(=O)[C@@H]2CCCN2C(=O)[C@H](Cc2ccccc2)NC(=O)[C@@H](N)CCCCCCCCNC(=O)[C@@H]2CCCN2C(=O)[C@H](CCCNC(=N)N)NC1=O (H-[hhhhLys]FP[Aib]RP; lactam 1-C)
194 nM | 55.5 nM | – | N=C(N)NCCC[C@@H]1NC(=O)C2(CC2)NC(=O)[C@@H]2CCCN2C(=O)[C@H](Cc2ccccc2)NC(=O)[C@@H](N)CCCCCCCCNC(=O)[C@@H]2CCCN2C1=O (H-[hhhhLys]FP[Ac3c]RP; lactam 1-C)
159 nM | 44.6 nM | – | N=C(N)NCCC[C@@H]1NC(=O)C2(CCC2)NC(=O)[C@@H]2CCCN2C(=O)[C@H](Cc2cccc(Cl)c2)NC(=O)[C@@H](N)CCCCCCCCNC(=O)[C@@H]2CCCN2C1=O (H-[hhhhLys][Phe(3-Cl)]P[Ac4c]RP; lactam 1-C)
144 nM | 42.5 nM | – | CC(=O)N[C@@H](CCCNC(=N)N)C(=O)N[C@@H](Cc1c[nH]c2ccccc12)C(=O)N[C@H]1CCCCCCCCCNC(=O)[C@@H]2CCCN2C(=O)[C@H](CCCNC(=N)N)NC(=O)[C@H](C)NC(=O)[C@@H]2CCCN2C(=O)[C@H](Cc2ccccc2)NC1=O
112 nM | 30 nM | – | N=C(N)NCCC[C@@H]1NC(=O)C2(CCC2)NC(=O)[C@@H]2CCCN2C(=O)[C@H](Cc2ccccc2Cl)NC(=O)[C@@H](N)CCCCCCCCNC(=O)[C@@H]2CCCN2C1=O (H-[hhhhLys][Phe(2-Cl)]P[Ac4c]RP; lactam 1-C)
102 nM | 27.5 nM | – | N=C(N)NCCC[C@@H]1NC(=O)C2(CCC2)NC(=O)[C@@H]2CCCN2C(=O)[C@H](Cc2ccccc2F)NC(=O)[C@@H](N)CCCCCCCCNC(=O)[C@@H]2CCCN2C1=O (H-[hhhhLys][Phe(2-F)]P[Ac4c]RP; lactam 1-C)
63.3 nM | 17.5 nM | – | CC(=O)N[C@@H](CCCNC(=N)N)C(=O)N[C@@H](Cc1c[nH]c2ccccc12)C(=O)N[C@H]1CCCCCCNC(=O)[C@@H]2CCCN2C(=O)[C@H](CCCNC(=N)N)NC(=O)[C@H](C)NC(=O)[C@@H]2CCCN2C(=O)[C@H](Cc2ccccc2)NC1=O
25.1 nM | 6.8 nM | – | N=C(N)NCCC[C@@H]1NC(=O)C2(CCC2)NC(=O)[C@@H]2CCCN2C(=O)[C@H](Cc2cccc(F)c2)NC(=O)[C@@H](N)CCCCCCCCNC(=O)[C@@H]2CCCN2C1=O (H-[hhhhLys][Phe(3-F)]P[Ac4c]RP; lactam 1-C)
25 nM | 6.9 nM | – | CC(=O)N[C@@H](CCCNC(=N)N)C(=O)N[C@@H](Cc1c[nH]c2ccccc12)C(=O)N[C@H]1CCCCCCCCNC(=O)[C@@H]2CCCN2C(=O)[C@H](CCCNC(=N)N)NC(=O)[C@H](C)NC(=O)[C@@H]2CCCN2C(=O)[C@H](Cc2ccccc2)NC1=O (Ac-RW[hhhhLys]FPARP; lactam 3-C)
11.4 nM | 2.9 nM | – | Ac-RWRFPARPGTGRR-NH2

Source: ChEMBL document CHEMBL2311406, “Structure-based design of high-affinity macrocyclic peptidomimetics to block the menin-mixed lineage leukemia 1 (MLL1) protein-protein interaction” (J Med Chem, 2013)
